In ChEMBL document CHEMBL1671767, “Fusidic acid resistance determinants in Staphylococcus aureus clinical isolates” (2010):
≈ marks a conversion by molar mass, not a printed value.

What was measured:
Assay type in all cases: functional
[1] = test system: Staphylococcus aureus; experiment: Antibacterial activity against fusidic acid-resistant Staphylococcus aureus harboring A71V in domain 1 and P404L mutation in domain 3 of EF-G encoded by fusA gene after 16 to 20 hrs by CLSI agar dilution method
In short: (§1)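 Clinical isolates collected at a Taiwanese teaching hospital, 2002–2007. Inoculum was made by direct colony suspension to 0.5 McFarland. 10^4 CFU/spot was applied by Steers replicator onto Mueller-Hinton agar containing fusidic acid at 0.03 to 128 μg/ml. Plates were incubated at 33 to 35°C for 16–20 h. S. aureus ATCC 29213 served as control. Resistance breakpoint was 2 μg/ml.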

[2] = test system: Staphylococcus aureus; experiment: Antibacterial activity against fusidic acid-resistant Staphylococcus aureus harboring M16I in domain 1 and H457Y mutation in domain 3 of EF-G encoded by fusA gene after 16 to 20 hrs by CLSI agar dilution method; in short: as §1
[3] = test system: Staphylococcus aureus; experiment: Antibacterial activity against fusidic acid-resistant Staphylococcus aureus harboring L461K mutation in domain 3 of EF-G encoded by fusA gene after 16 to 20 hrs by CLSI agar dilution method; in short: as §1
[4] = test system: Staphylococcus aureus; experiment: Antibacterial activity against fusidic acid-resistant, methicillin-susceptible Staphylococcus aureus after 16 to 20 hrs by CLSI agar dilution method
In short: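 Clinical isolates from a Taiwan teaching hospital, 2002–2007. CLSI agar dilution: colonies suspended directly to 0.5 McFarland, and 10^4 CFU/spot applied by Steers replicator to Mueller-Hinton agar containing fusidic acid at 0.03 to 128 μg/ml. Plates incubated 16 to 20 h at 33 to 35°C. S. aureus ATCC 29213 used as control; resistance breakpoint 2 μg/ml.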

[5] = test system: Staphylococcus aureus; experiment: Antibacterial activity against methicillin-susceptible Staphylococcus aureus harboring P478S mutation in domain 3 of EF-G encoded by fusA gene after 16 to 20 hrs by CLSI agar dilution method; in short: as §1
[6] = test system: Staphylococcus aureus; experiment: Antibacterial activity against fusidic acid-resistant Staphylococcus aureus harboring R76C in domain 1 and H457Y mutation in domain 3 of EF-G encoded by fusA gene after 16 to 20 hrs by CLSI agar dilution method; in short: as §1
[7] = test system: Staphylococcus aureus; experiment: Antibacterial activity against Staphylococcus aureus harboring […] and C473S mutations in domain 3 of EF-G encoded by fusA gene after 16 to 20 hrs by CLSI agar dilution method; in short: as §1
[8] = test system: Staphylococcus aureus; experiment: Antibacterial activity against fusidic acid-resistant Staphylococcus aureus harboring E444K mutation in domain 3 of EF-G encoded by fusA gene after 16 to 20 hrs by CLSI agar dilution method; in short: as §1
[9] = test system: Staphylococcus aureus; experiment: Antibacterial activity against fusidic acid-resistant Staphylococcus aureus harboring H457Q and L461F mutations in domain 3 of EF-G encoded by fusA gene after 16 to 20 hrs by CLSI agar dilution method; in short: as §1
[10] = test system: Staphylococcus aureus; experiment: Antibacterial activity against fusidic acid-resistant Staphylococcus aureus harboring A70V in domain 1 and H457Y mutation in domain 3 of EF-G encoded by fusA gene after 16 to 20 hrs by CLSI agar dilution method; in short: as §1
[11] = test system: Staphylococcus aureus; experiment: Antibacterial activity against fusidic acid-resistant, methicillin-resistant Staphylococcus aureus after 16 to 20 hrs by CLSI agar dilution method; in short: as §1
[12] = test system: Staphylococcus aureus; experiment: Antibacterial activity against Staphylococcus aureus harboring G451V mutation in domain 3 of EF-G encoded by fusA gene after 16 to 20 hrs by CLSI agar dilution method; in short: as §1
[13] = test system: Staphylococcus aureus; experiment: Antibacterial activity against fusidic acid-resistant Staphylococcus aureus harboring E444V and L461F mutations in domain 3 of EF-G encoded by fusA gene after 16 to 20 hrs by CLSI agar dilution method; in short: as §1
[14] = test system: Staphylococcus aureus; experiment: Antibacterial activity against fusidic acid-resistant methicillin-resistant Staphylococcus aureus harboring P404L mutation in domain 3 of EF-G encoded by fusA gene after 16 to 20 hrs by CLSI agar dilution method; in short: as §1
[15] = test system: Staphylococcus aureus; experiment: Antibacterial activity against fusidic acid-resistant Staphylococcus aureus harboring H457Q and L461K mutations in domain 3 of EF-G encoded by fusA gene after 16 to 20 hrs by CLSI agar dilution method; in short: as §1
[16] = test system: Staphylococcus aureus; experiment: Antibacterial activity against fusidic acid-resistant Staphylococcus aureus harboring A67T in domain 1 and H457Y mutation in domain 3 of EF-G encoded by fusA gene after 16 to 20 hrs by CLSI agar dilution method; in short: as §1
[17] = test system: Staphylococcus aureus; experiment: Antibacterial activity against fusidic acid-resistant Staphylococcus aureus harboring H457Q mutation in domain 3 of EF-G encoded by fusA gene after 16 to 20 hrs by CLSI agar dilution method; in short: as §1
[18] = test system: Staphylococcus aureus; experiment: Antibacterial activity against methicillin-susceptible Staphylococcus aureus harboring M651I mutation in domain 5 of EF-G encoded by fusA gene after 16 to 20 hrs by CLSI agar dilution method
In short: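 Agar dilution per CLSI on Mueller-Hinton agar, fusidic acid 0.03 to 128 μg/ml. Inoculum from direct colony suspension adjusted to 0.5 McFarland, 104 CFU/spot applied by Steers replicator. Plates incubated 33 to 35°C for 16 to 20 h. S. aureus ATCC 29213 as control strain; resistance breakpoint 2 μg/ml.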

[19] = test system: Staphylococcus aureus; experiment: Antibacterial activity against fusidic acid-resistant methicillin-susceptible Staphylococcus aureus harboring P404L mutation in domain 3 of EF-G encoded by fusA gene after 16 to 20 hrs by CLSI agar dilution method; in short: as §1
[20] = test system: Staphylococcus aureus; experiment: Antibacterial activity against fusidic acid-resistant Staphylococcus aureus harboring H457Y mutation in domain 3 of EF-G encoded by fusA gene after 16 to 20 hrs by CLSI agar dilution method; in short: as §1
[21] = test system: Staphylococcus aureus; experiment: Antibacterial activity against Staphylococcus aureus harboring M453I mutation in domain 3 of EF-G encoded by fusA gene after 16 to 20 hrs by CLSI agar dilution method; in short: as §1
[22] = test system: Staphylococcus aureus; experiment: Antibacterial activity against fusidic acid-resistant Staphylococcus aureus harboring A376V in domain 2 and L456F mutation in domain 3 of EF-G encoded by fusA gene after 16 to 20 hrs by CLSI agar dilution method; in short: as §1
[23] = test system: Staphylococcus aureus; experiment: Antibacterial activity against Staphylococcus aureus harboring L461S mutation in domain 3 of EF-G encoded by fusA gene after 16 to 20 hrs by CLSI agar dilution method; in short: as §1
[24] = test system: Staphylococcus aureus; experiment: Antibacterial activity against Staphylococcus aureus harboring P406L mutation in domain 3 of EF-G encoded by fusA gene after 16 to 20 hrs by CLSI agar dilution method; in short: as §1

CC(=O)O[C@H]1C[C@@]2(C)[C@@H](C[C@@H](O)[C@H]3[C@@]4(C)CC[C@@H](O)[C@@H](C)[C@@H]4CC[C@@]32C)/C1=C(\CCC=C(C)C)C(=O)O [FUSIDIC ACID]
MIC [1]: 8 µg/mL (≈ 15.5 µM) | MIC [2]: 16 µg/mL (≈ 31 µM) | MIC [3]: > 128 µg/mL | MIC50 [4]: 8 µg/mL (≈ 15.5 µM) | MIC90 [4]: 16 µg/mL (≈ 31 µM) | MIC [5]: 8 µg/mL (≈ 15.5 µM) | MIC [6]: > 128 µg/mL | MIC [7]: > 128 µg/mL | MIC [8]: 16 µg/mL (≈ 31 µM) | MIC [9]: 128 µg/mL (≈ 248 µM) | MIC [10]: > 128 µg/mL | MIC50 [11]: 32 µg/mL (≈ 61.9 µM) | MIC90 [11]: > 128 µg/mL | MIC [12]: 8 µg/mL (≈ 15.5 µM) | MIC [13]: 32 µg/mL (≈ 61.9 µM) | MIC [14]: 8 µg/mL (≈ 15.5 µM) | MIC [15]: > 128 µg/mL | MIC [16]: 128 µg/mL (≈ 248 µM) | MIC [17]: 8 µg/mL (≈ 15.5 µM) | MIC [18]: 2 µg/mL (≈ 3.87 µM) | MIC [19]: 16 µg/mL (≈ 31 µM) | MIC [20]: 128 µg/mL (≈ 248 µM) | MIC [21]: 8 µg/mL (≈ 15.5 µM) | MIC [22]: 32 µg/mL (≈ 61.9 µM) | MIC [23]: 4 µg/mL (≈ 7.74 µM) | MIC [24]: 16 µg/mL (≈ 31 µM)
